Counter-ions that a name gives are not always drawn.

This is an account of results in ChEMBL document CHEMBL1157242, “Triterpene saponins with gastroprotective effects from tea seed (the seeds of Camellia sinensis)” (2006).

Conditions in all cases: Gastric mucosa
Assay [1] deals with Rattus norvegicus. Put plainly: Gastroprotective effect in […] assessed as inhibition of ethanol-induced gastric mucosal lesions at 5 mg/kg, po administered 1 hr prior to ethanol challenge relative to control. The class given is functional. The essentials:
(§1)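 Male […] fasted 24-26 h with free access to water, conscious. Given agent orally at 5.0 mL/kg, suspended in 5% acacia or 0.5% CMC-Na. 1 h later, 99.5% ethanol 1.5 mL/rat by orogastric tube. After 1 h, stomach fixed with 1.5% formalin and opened. Lesion index is total lesion length (mm). Inhibition is versus vehicle controls, n = 4-6.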

In assay [2] the test system is Rattus norvegicus. In words: Gastroprotective effect in […] assessed as inhibition of ethanol-induced gastric mucosal lesions at 150 mg/kg, po administered 1 hr prior to ethanol challenge relative to control. It counts as functional. The method in brief:
as §1

Assay [3] relates to Rattus norvegicus. Put plainly: Gastroprotective effect in […] assessed as inhibition of ethanol-induced gastric mucosal lesions at 75 mg/kg, po administered 1 hr prior to ethanol challenge relative to control. It counts as functional. The essentials: as §1
In assay [4] the test system is Rattus norvegicus. In words: Gastroprotective effect in […] assessed as inhibition of ethanol-induced gastric mucosal lesions at 300 mg/kg, po administered 1 hr prior to ethanol challenge relative to control. The class given is functional. The essentials: as §1
Assay [5] concerns Rattus norvegicus. In words: Gastroprotective effect in […] assessed as inhibition of ethanol-induced gastric mucosal lesions at 5 mg/kg, po administered 1 hr prior to ethanol challenge relative to control.
Assay [6] deals with Rattus norvegicus. In words: Gastroprotective effect in […] assessed as inhibition of ethanol-induced gastric mucosal lesions at 10 mg/kg, po administered 1 hr prior to ethanol challenge relative to control. The class given is functional. The method in brief: as §1
The subject of assay [7] is Rattus norvegicus. Put plainly: Gastroprotective effect in […] assessed as inhibition of ethanol-induced gastric mucosal lesions at 20 mg/kg, po administered 1 hr prior to ethanol challenge relative to control. The class given is functional. The method in brief: as §1
The subject of assay [8] is Rattus norvegicus. Put plainly: Gastroprotective effect in […] assessed as inhibition of ethanol-induced gastric mucosal lesions at 15 mg/kg, po administered 1 hr prior to ethanol challenge relative to control. It counts as functional. The essentials: as §1

`C/C=C(/C)C(=O)O[C@H]1[C@H](OC(C)=O)[C@@]2(CO)C(CC1(C)C)C1=CCC3[C@@]4(C)CC[C@H](O[C@@H]5O[C@H](C(=O)O)[C@@H](O)[C@H](O[C@@H]6OC[C@H](O)[C@H](O)[C@H]6O[C@@H]6OC[C@@H](O)[C@H](O)[C@H]6O)[C@H]5O[C@H]5O[C@H](CO)[C@H](O)[C@H](O)[C@H]5O)[C@@](C)(CO)C4CC[C@@]3(C)[C@]1(C)C[C@H]2O` (stereo partly drawn) [ASSAMSAPONINS D]: in the assay on Rattus norvegicus [1], the inhibition in vivo at 5 mg/kg was 47.9%.

As for `C/C=C(/C)C(=O)O[C@H]1CC(C)(C)CC2C3=CCC4[C@@]5(C)CC[C@H](O[C@@H]6O[C@H](C(=O)O)[C@@H](O)[C@H](O[C@@H]7OC[C@H](O)[C@H](O)[C@H]7O[C@@H]7OC[C@@H](O)[C@H](O)[C@H]7O)[C@H]6O[C@H]6O[C@H](CO)[C@H](O)[C@H](O)[C@H]6O)[C@@](C)(C=O)C5CC[C@@]4(C)[C@]3(C)C[C@@H](O)[C@]21CO` (stereo partly drawn) [ASSAMSAPONINS A], in the assay on Rattus norvegicus [1], the inhibition in vivo at 5 mg/kg was 61%.

Regarding `C/C=C(/C)C(=O)O[C@H]1[C@H](O)[C@@]2(CO)C(CC1(C)C)C1=CCC3[C@@]4(C)CC[C@H](O[C@@H]5O[C@H](C(=O)O)[C@@H](O)[C@H](O[C@@H]6OC[C@H](O)[C@H](O)[C@H]6O[C@@H]6OC[C@@H](O)[C@H](O)[C@H]6O)[C@H]5O[C@H]5O[C@H](CO)[C@H](O)[C@H](O)[C@H]5O)[C@@](C)(CO)C4CC[C@@]3(C)[C@]1(C)C[C@H]2O` (stereo partly drawn) [THEASAPONINS A1], the inhibition in vivo at 5 mg/kg with Rattus norvegicus [1] came out at 37%.

Take `NC[C@H]1CC[C@H](C(=O)Oc2ccc(CCC(=O)O)cc2)CC1` [CETRAXATE HYDROCHLORIDE]: the inhibition in vivo at 150 mg/kg in the assay on Rattus norvegicus [2] turned out to be 65.6%. The inhibition in vivo at 75 mg/kg in the assay on Rattus norvegicus [3] stood at 41.2%. The inhibition in vivo at 300 mg/kg with Rattus norvegicus [4] amounted to 79.4%.

As for `C/C=C(/C)C(=O)O[C@H]1[C@H](O)[C@@]2(COC(C)=O)C(CC1(C)C)C1=CCC3[C@@]4(C)CC[C@H](O[C@@H]5O[C@H](C(=O)O)[C@@H](O)[C@H](O[C@@H]6OC[C@H](O)[C@H](O)[C@H]6O[C@@H]6OC[C@@H](O)[C@H](O)[C@H]6O)[C@H]5O[C@H]5O[C@H](CO)[C@H](O)[C@H](O)[C@H]5O)[C@@](C)(C(=O)OC)C4CC[C@@]3(C)[C@]1(C)C[C@H]2O` (stereo partly drawn) [THEASAPONINS F3], the inhibition in vivo at 5 mg/kg with Rattus norvegicus [1] worked out at 42.1%.

In the case of `C/C=C(/C)C(=O)O[C@H]1[C@H](OC(C)=O)[C@@]2(CO)C(CC1(C)C)C1=CCC3[C@@]4(C)CC[C@H](O[C@@H]5O[C@H](C(=O)O)[C@@H](O)[C@H](O[C@@H]6OC[C@H](O)[C@H](O)[C@H]6O[C@@H]6OC[C@@H](O)[C@H](O)[C@H]6O)[C@H]5O[C@H]5O[C@H](CO)[C@H](O)[C@H](O)[C@H]5O)[C@@](C)(C=O)C4CC[C@@]3(C)[C@]1(C)C[C@H]2O` (stereo partly drawn) [THEASAPONINS E1], the inhibition in vivo at 5 mg/kg in the assay with Rattus norvegicus [5] amounted to 71.4%.

In the case of `C/C=C(/C)C(=O)O[C@H]1[C@H](O)[C@@]2(COC(C)=O)C(CC1(C)C)C1=CCC3[C@@]4(C)CC[C@H](O[C@@H]5O[C@H](C(=O)O)[C@@H](O)[C@H](O[C@@H]6OC[C@H](O)[C@H](O)[C@H]6O[C@@H]6OC[C@@H](O)[C@H](O)[C@H]6O)[C@H]5O[C@H]5O[C@H](CO)[C@H](O)[C@H](O)[C@H]5O)[C@@](C)(CO)C4CC[C@@]3(C)[C@]1(C)C[C@H]2O` (stereo partly drawn) [THEASAPONINS A2], in the assay with Rattus norvegicus [1], the inhibition in vivo at 5 mg/kg came out at 54.7%.

On to `C/C=C(/C)C(=O)O[C@H]1[C@H](O)[C@@]2(COC(C)=O)C(CC1(C)C)C1=CCC3[C@@]4(C)CC[C@H](O[C@@H]5O[C@H](C(=O)O)[C@@H](O)[C@H](O[C@@H]6OC[C@H](O)[C@H](O)[C@H]6O[C@@H]6OC[C@@H](O)[C@H](O)[C@H]6O)[C@H]5O[C@H]5O[C@H](CO)[C@H](O)[C@H](O)[C@H]5O)[C@@](C)(C=O)C4CC[C@@]3(C)[C@]1(C)C[C@H]2O` (stereo partly drawn) [THEASAPONINS E2], for which, in the assay on Rattus norvegicus [5], the inhibition in vivo at 5 mg/kg was found to be 77.6%.

Turning to `COc1ccc2[nH]c([S+]([O-])Cc3ncc(C)c(OC)c3C)nc2c1` (stereo not drawn) [OMEPRAZOLE], the inhibition in vivo at 10 mg/kg in the assay with Rattus norvegicus [6] was found to be 43.1%. Besides, the inhibition in vivo at 20 mg/kg with Rattus norvegicus [7] amounted to 89.4%. Also, in the assay on Rattus norvegicus [8], the inhibition in vivo at 15 mg/kg is 82%.

As usually defined, the inhibition in vivo is the relative decrease from the control value, in per cent.
